Experimental data: ChEMBL document CHEMBL1833790, “N-(2-{3-[3,5-bis(trifluoromethyl)phenyl]ureido}ethyl)-glycyrrhetinamide (6b): a novel anticancer glycyrrhetinic acid derivative that targets the proteasome and displays anti-kinase activity” (J Med Chem, 2011)
Active and inactive are the calls of the source. No cut-off for these calls is given here. Peptide text beside a SMILES is read from it. * marks the point of attachment. Cbz = O=C(OCc1ccccc1)*

What was measured:
[1] = tested on: B16-F10; test: Growth inhibition in mouse B16F10 after 3 days by MTT assay; type: functional; conditions: B16-F10, 72 h
Outline: (§1)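 Cells grown in RPMI with 10% heat-inactivated FCS, 4 mM glutamine, gentamicin and penicillin–streptomycin. Drug exposure 3 days, growth read by MTT colorimetric assay. Nine concentrations from 0.01 to 100 μM in semilog steps, six replicates each; IC50 derived per cell line.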

[2] = tested on: Hs 683; test: Growth inhibition in apoptosis-sensitive human Hs683 after 3 days by MTT assay; type: functional; conditions: Hs 683, 72 h; outline: as §1
[3] = tested on: PC-3; test: Growth inhibition in apoptosis-sensitive human PC3 after 3 days by MTT assay; type: functional; conditions: PC-3, 72 h; outline: as §1
[4] = Growth inhibition in apoptosis-resistant human U373 after 3 days by MTT assay; type: functional, U-373MG ATCC; conditions: U373 MG, 72 h; outline: as §1
[5] = tested on: MCF7; test: Growth inhibition in apoptosis-sensitive human MCF7 after 3 days by MTT assay; type: functional; conditions: MCF7, 72 h; outline: as §1
[6] = tested on: SK-MEL-28; test: Growth inhibition in apoptosis-resistant human SK-MEL-28 after 3 days by MTT assay; type: functional; conditions: SK-MEL-28, 72 h; outline: as §1
[7] = Chemical stability of the compound in MEM cell culture medium after 7 days by HPLC analysis; type: physicochemical; conditions: read-out: Stability
Outline: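 Compound incubated in MEM culture medium at 37 °C for 7 days, then analysed by HPLC on RX-C8 (5 μm) column with MeOH–water 90:10 (0.1% TFA), diode-array detection. Expressed as % of incubated compound recovered.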

[8] = tested on: A549; test: Growth inhibition in apoptosis-resistant human A549 after 3 days by MTT assay; type: functional; conditions: A549, 72 h; outline: as §1
[9] = tested on: T98G; test: Growth inhibition in apoptosis-resistant human T98G after 3 days by MTT assay; type: functional; conditions: 72 h; outline: as §1
[10] = tested on: U-373MG ATCC; test: Inhibition of caspase-like activity of 20S proteasome in human U373 cells at 0.5 uM after 2 days by bioluminescence assay; type: cell-based
Outline: (§2)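 U373 GBM cells seeded at 5000 cells/mL and grown 48 h, then treated for two days. Cells washed in PBS and permeabilised with 0.025% digitonin. Proteasome-Glo reagent added with Suc-LLVY-Glo (chymotrypsin-like), Z-LRR-Glo (trypsin-like) or Z-nLPnLD-Glo (caspase-like) substrate. Luminescence read after 10 min in the dark and normalised to a parallel MTT viability assay; triplicates. MG-132 at 0.5 μM used as reference.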

[11] = tested on: U-373MG ATCC; test: Inhibition of chymotrypsin-like activity of 20S proteasome in human U373 at 7 uM after 2 days by bioluminescence assay; type: cell-based; outline: as §2
[12] = tested on: U-373MG ATCC; test: Inhibition of chymotrypsin-like activity of 20S proteasome in human U373 cells at 60 uM after 2 days by bioluminescence assay; type: cell-based; outline: as §2
[13] = tested on: U-373MG ATCC; test: Inhibition of chymotrypsin-like activity of 20S proteasome in human U373 cells at 0.5 uM after 2 days by bioluminescence assay; type: cell-based; outline: as §2
[14] = tested on: U-373MG ATCC; test: Inhibition of trypsin-like activity of 20S proteasome in human U373 cells at 0.5 uM after 2 days by bioluminescence assay; type: cell-based; outline: as §2
[15] = tested on: U-373MG ATCC; test: Inhibition of caspase-like activity of 20S proteasome in human U373 cells at 60 uM after 2 days by bioluminescence assay; type: cell-based; outline: as §2
[16] = tested on: U-373MG ATCC; test: Inhibition of caspase-like activity of 20S proteasome in human U373 cells at 7 uM after 2 days by bioluminescence assay; type: cell-based; outline: as §2
[17] = tested on: U-373MG ATCC; test: Inhibition of trypsin-like activity of 20S proteasome in human U373 cells at 60 uM after 2 days by bioluminescence assay; type: cell-based; outline: as §2
[18] = tested on: U-373MG ATCC; test: Inhibition of trypsin-like activity of 20S proteasome in human U373 cells at 7 uM after 2 days by bioluminescence assay; type: cell-based; outline: as §2
[19] = target: T1, Peroxisome proliferator-activated receptor gamma (Homo sapiens) (UniProt P37231); test: Activation of PPARgamma activity in human U373 cells at 60 uM after 6 hrs by spectrophotometric analysis relative to control; type: cell-based; conditions: U-373MG ATCC
T1 sequence (whole entry): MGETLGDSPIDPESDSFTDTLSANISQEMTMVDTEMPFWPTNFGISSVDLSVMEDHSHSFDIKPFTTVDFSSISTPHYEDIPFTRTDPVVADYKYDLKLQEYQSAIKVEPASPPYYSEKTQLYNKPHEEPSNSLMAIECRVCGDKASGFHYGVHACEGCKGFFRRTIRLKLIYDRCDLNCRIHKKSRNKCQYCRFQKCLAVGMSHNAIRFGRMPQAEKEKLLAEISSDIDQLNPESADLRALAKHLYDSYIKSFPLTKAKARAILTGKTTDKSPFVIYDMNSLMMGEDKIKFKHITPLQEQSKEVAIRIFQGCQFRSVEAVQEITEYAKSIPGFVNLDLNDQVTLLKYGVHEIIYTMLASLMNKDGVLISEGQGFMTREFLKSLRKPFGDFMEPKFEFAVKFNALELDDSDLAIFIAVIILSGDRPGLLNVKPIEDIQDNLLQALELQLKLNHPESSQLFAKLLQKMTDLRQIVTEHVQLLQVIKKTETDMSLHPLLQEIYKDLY
Outline: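 U373 glioblastoma cells were exposed for 6 h. Nuclear extracts were prepared by hypotonic buffer, NP-40 lysis and a protease-inhibitor extraction buffer. Extracts were bound overnight at 4 °C in a PPAR-γ transcription-factor plate, then probed with primary antibody and HRP anti-rabbit secondary, 1 h each at room temperature. Developer ran 45 min, read at 450 nm. Triplicates, mean ± SD versus control.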

SMILES	GI50 [1] [µM]	GI50 [2] [µM]	GI50 [3] [µM]	GI50 [4] [µM]	GI50 [5] [µM]	GI50 [6] [µM]	remaining at 168 h [7] [%]	GI50 [8] [µM]	GI50 [9] [µM]	inhibition [10]	inhibition [11]	inhibition [12]	inhibition [13]	inhibition [14]	inhibition [15]	inhibition [16]	inhibition [17]	inhibition [18]	Activity [19]
CC(C)(C)OC(=O)NCCNC(=O)[C@@]1(C)CC[C@]2(C)CC[C@]3(C)C(=CC(=O)[C@@H]4[C@@]5(C)CC[C@H](O)C(C)(C)[C@@H]5CC[C@]43C)[C@@H]2C1	48	63	41	57	37	60	93	43	73										
CC1(C)[C@@H](O)CC[C@]2(C)[C@H]3C(=O)C=C4[C@@H]5C[C@@](C)(C(=O)NCCNC(=O)c6ccc(C(F)(F)F)cc6)CC[C@]5(C)CC[C@@]4(C)[C@]3(C)CC[C@@H]12	36	38	53	55	28	49	95	47	62										
CC1(C)[C@@H](O)CC[C@]2(C)[C@H]3C(=O)C=C4[C@@H]5C[C@@](C)(C(=O)NCCNC(=O)c6ccc(C#N)cc6)CC[C@]5(C)CC[C@@]4(C)[C@]3(C)CC[C@@H]12	31	67	72	76	27	35	92	68	77										
CC1(C)[C@@H](O)CC[C@]2(C)[C@H]3C(=O)C=C4[C@@H]5C[C@@](C)(C(=O)NCCN)CC[C@]5(C)CC[C@@]4(C)[C@]3(C)CC[C@@H]12	30	58	31	32	59	> 100	90	31	> 100	Active	Active	Active	Active	Active	Active	Active	Active	Active	Active
COc1cccc(C(=O)NCCNC(=O)[C@@]2(C)CC[C@]3(C)CC[C@]4(C)C(=CC(=O)[C@@H]5[C@@]6(C)CC[C@H](O)C(C)(C)[C@@H]6CC[C@]54C)[C@@H]3C2)c1	31	58	72	75	46	42	99	63	77										
CC1(C)[C@@H](O)CC[C@]2(C)[C@H]3C(=O)C=C4[C@@H]5C[C@@](C)(C(=O)NCCNC(=O)Nc6ccccc6)CC[C@]5(C)CC[C@@]4(C)[C@]3(C)CC[C@@H]12	31	28	32	30	28	49	96	29	30										
CC(C)C[C@@H](C=O)NC(=O)[C@H](CC(C)C)NC(=O)[C@H](CC(C)C)NC(=O)OCc1ccccc1 (Cbz-Leu-Leu-Leu-aldehyde)										Active	Active	Active	Active	Active	Active	Active	Active	Active	
COc1ccc(CCNC(=O)[C@@]2(C)CC[C@]3(C)CC[C@]4(C)C(=CC(=O)[C@@H]5[C@@]6(C)CC[C@H](O)C(C)(C)[C@@H]6CC[C@]54C)[C@@H]3C2)cc1	31	61	34	49	36	> 100	91	37	68										
CC1(C)[C@@H](O)CC[C@]2(C)[C@H]3C(=O)C=C4[C@@H]5C[C@@](C)(C(=O)NCCc6ccc(F)cc6)CC[C@]5(C)CC[C@@]4(C)[C@]3(C)CC[C@@H]12	32	56	33	42	31	82	95	33	46										
CSc1ccc(C(=O)NCCNC(=O)[C@@]2(C)CC[C@]3(C)CC[C@]4(C)C(=CC(=O)[C@@H]5[C@@]6(C)CC[C@H](O)C(C)(C)[C@@H]6CC[C@]54C)[C@@H]3C2)cc1	31	36	47	37	30	38	99	37	54										
CCOC(=O)CCNC(=O)NCCNC(=O)[C@@]1(C)CC[C@]2(C)CC[C@]3(C)C(=CC(=O)[C@@H]4[C@@]5(C)CC[C@H](O)C(C)(C)[C@@H]5CC[C@]43C)[C@@H]2C1	41	42	46	42	42	65	99	29	71										
CSCCCNC(=S)NCCNC(=O)[C@@]1(C)CC[C@]2(C)CC[C@]3(C)C(=CC(=O)[C@@H]4[C@@]5(C)CC[C@H](O)C(C)(C)[C@@H]5CC[C@]43C)[C@@H]2C1	33	36	39	35	30	33	93	38	35										
CC1(C)[C@@H](O)CC[C@]2(C)[C@H]3C(=O)C=C4[C@@H]5C[C@@](C)(C(=O)NCCNC(=O)c6ccc(F)cc6)CC[C@]5(C)CC[C@@]4(C)[C@]3(C)CC[C@@H]12	28	31	30	29	25	37	98	28	35										
